Test results as given in ChEMBL document CHEMBL3867457, “Cytotoxic Ceanothane- and Lupane-Type Triterpenoids from the Roots of Ziziphus jujuba” (J Nat Prod, 2016).

Experiment: Cytotoxicity against human HepG2 cells assessed as reduction in cell viability measured after 48 hrs by MTT assay
Format: functional, cell-based
Settings: HepG2, 48 h
Summary of the method: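 HepG2 cells grown in DMEM with 10% FBS, penicillin/streptomycin, 5% CO2, 37 °C; seeded at 5 × 10^4 cells/mL, attached 12 h. Compounds in DMSO at 1, 5, 10, 25 μM for 48 h; docetaxel positive control. MTT added for 4 h, formazan dissolved in DMSO, absorbance 550 nm. Viability relative to control wells; IC50 with 95% CI by log-concentration regression; three independent replicates.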

`C=C(C)[C@@H]1CC[C@]2(C(=O)O)CC[C@]3(C(=O)O)[C@H](CC[C@@H]4[C@@]5(C)[C@@H](C(=O)OC)[C@H](O)C(C)(C)[C@@H]5CC[C@]43C)[C@@H]12` and `C=C(C)[C@@H]1CC[C@]2(C(=O)O)CC[C@]3(C)[C@H](CC[C@@H]4[C@@]5(C)[C@H](C(=O)OC)[C@H](O)C(C)(C)[C@@H]5CC[C@]43C)[C@@H]12` cannot be ordered by IC50: > 10 µM for the first, > 10 µM for the second.

`C=C(C)[C@@H]1CC[C@]2(C(=O)O)CC[C@]3(C)[C@H](CC[C@@H]4[C@@]5(C)[C@@H](C(=O)O)[C@H](O)C(C)(C)[C@@H]5CC[C@]43C)[C@@H]12` [CEANOTHIC ACID] and `C=C(C)[C@@H]1CC[C@]2(C(=O)O)CC[C@]3(C)[C@H](CC[C@@H]4[C@@]5(C)[C@H](C(=O)O)[C@H](O)C(C)(C)[C@@H]5CC[C@]43C)[C@@H]12` [EPICEANOTHIC ACID] cannot be ordered by IC50: > 10 µM for the first, > 10 µM for the second.

Going from `C=C(C)[C@@H]1CC[C@]2(C(=O)O)CC[C@]3(C)[C@H](CC[C@@H]4[C@@]5(C)C[C@@H](OC(=O)c6ccc(O)c(O)c6)[C@H](O)C(C)(C)[C@@H]5CC[C@]43C)[C@@H]12` to `C=C(C)[C@@H]1CC[C@]2(C(=O)O)CC[C@]3(C)[C@H](CC[C@@H]4[C@@]5(C)C[C@@H](OC(=O)c6ccc(O)cc6)[C@H](O)C(C)(C)[C@@H]5CC[C@]43C)[C@@H]12`, the IC50 falls from > 10 µM to 2.9 µM.

`C=C(C)[C@@H]1CC[C@]2(C(=O)O)CC[C@]3(C)[C@H](CC[C@@H]4[C@@]5(C)[C@@H](C(=O)O)[C@H](OC(=O)c6ccc(O)cc6)C(C)(C)[C@@H]5CC[C@]43C)[C@@H]12` and `C=C(C)[C@@H]1CC[C@]2(C(=O)O)CC[C@]3(C)[C@H](CC[C@@H]4[C@@]5(C)[C@H](C(=O)O)[C@H](OC(=O)c6ccc(O)cc6)C(C)(C)[C@@H]5CC[C@]43C)[C@@H]12` cannot be ordered by IC50: > 10 µM for the first, > 10 µM for the second.

`C=C(C)[C@@H]1CC[C@]2(C(=O)O)CC[C@]3(C)[C@H](CC[C@@H]4[C@@]5(C)[C@@H](C(=O)O)[C@H](O)[C@](C)(CO)[C@@H]5CC[C@]43C)[C@@H]12` and `C=C(C)[C@@H]1CC[C@]2(C(=O)O)CC[C@]3(C)[C@H](CC[C@@H]4[C@@]5(C)C[C@@H](O)[C@H](O)C(C)(C)[C@@H]5CC[C@]43C)[C@@H]12` [ALPHITOLIC ACID] cannot be ordered by IC50: > 10 µM for the first, > 10 µM for the second.

Compared with `C=C(C)[C@@H]1CC[C@]2(C(=O)O)CC[C@]3(C)[C@H](CC[C@@H]4[C@@]5(C)[C@@H](C(=O)OC)[C@H](OC(=O)c6ccc(O)c(OC)c6)C(C)(C)[C@@H]5CC[C@]43C)[C@@H]12`, `C=C(C)[C@@H]1CC[C@]2(C(=O)O)CC[C@]3(C)[C@H](CC[C@@H]4[C@@]5(C)[C@H](C(=O)O)[C@H](OC(=O)c6ccc(O)c(OC)c6)C(C)(C)[C@@H]5CC[C@]43C)[C@@H]12` is 2.1-fold higher in IC50: 1.9 µM for the first, 3.9 µM for the second.

Going from `C=C(C)[C@@H]1CC[C@]2(C(=O)O)CC[C@]3(C)[C@H](CC[C@@H]4[C@@]5(C)C[C@@H](OC(=O)c6ccccc6)[C@H](O)C(C)(C)[C@@H]5CC[C@]43C)[C@@H]12` to `C=C(C)[C@@H]1CC[C@]2(C(=O)O)CC[C@]3(C)[C@H](CC[C@@H]4[C@@]5(C)C[C@@H](OC(=O)/C=C\c6ccc(O)cc6)[C@H](O)C(C)(C)[C@@H]5CC[C@]43C)[C@@H]12`, the IC50 falls from > 10 µM to 2.1 µM. The second is the more potent here.

Compared with `C=C(C)[C@@H]1CC[C@]2(C(=O)O)CC[C@]3(C)[C@H](CC[C@@H]4[C@@]5(C)C(C=O)=CC(C)(C)[C@@H]5CC[C@]43C)[C@@H]12`, `C=C(C)[C@@H]1CC[C@]2(C(=O)O)CC[C@]3(C)[C@H](CC[C@@H]4[C@@]5(C)CC[C@H](O)C(C)(C)[C@@H]5CC[C@]43C)[C@@H]12` [BETULINIC ACID] is 3-fold higher in IC50: 2 µM for the first, 5.9 µM for the second. The first is the more potent here.

Going from `C=C(C)[C@@H]1CC[C@]2(C(=O)O)CC[C@]3(C)[C@H](CC[C@@H]4[C@@]5(C)[C@@H](C(=O)O)[C@H](OC(=O)c6ccc(O)c(O)c6)C(C)(C)[C@@H]5CC[C@]43C)[C@@H]12` to `C=C(C)[C@@H]1CC[C@]2(C(=O)O)CC[C@]3(C)[C@H](CC[C@@H]4[C@@]5(C)[C@@H](C(=O)OC)[C@H](OC(=O)c6ccc(O)c(O)c6)C(C)(C)[C@@H]5CC[C@]43C)[C@@H]12`, the IC50 falls from > 10 µM to 2.8 µM. The second is the more potent here.

`C=C(C)[C@@H]1CC[C@]2(C(=O)O)CC[C@]3(C(=O)O)[C@H](CC[C@@H]4[C@@]5(C)[C@@H](C(=O)OC)CC(C)(C)[C@@H]5CC[C@]43C)[C@@H]12` and `C=C(C)[C@@H]1CC[C@]2(C(=O)O)CC[C@]3(C(=O)O)[C@H](CC[C@@H]4[C@@]5(C)[C@@H](C(=O)O)CC(C)(C)[C@@H]5CC[C@]43C)[C@@H]12` cannot be ordered by IC50: > 10 µM for the first, > 10 µM for the second.

Going from `C=C(C)[C@@H]1CC=C2CC[C@]3(C(=O)O)[C@H](CC[C@@H]4[C@@]5(C)C=C[C@](C)(CO)[C@@H]5CC[C@]43C)[C@H]21` to `C=C(C)[C@@]12CC[C@@]3(CC[C@]4(C(=O)O)[C@H](CC[C@@H]5[C@@]6(C)[C@@H](C(=O)O)CC(C)(C)[C@@H]6CC[C@]54C)[C@H]31)C(=O)O2`, the IC50 rises from 4.9 µM to > 10 µM.

First: C=C(C)[C@@H]1CC[C@]2(C(=O)O)CC[C@]3(C)[C@H](CC[C@@H]4[C@@]5(C)[C@@H](C(=O)O)[C@H](OC(=O)c6ccc(O)c(OC)c6)C(C)(C)[C@@H]5CC[C@]43C)[C@@H]12
Second: C=C(C)[C@@H]1CC[C@]2(C(=O)O)CC[C@]3(C)[C@H](CC[C@@H]4[C@@]5(C)C[C@@H](OC(=O)/C=C/c6ccc(O)cc6)[C@H](O)C(C)(C)[C@@H]5CC[C@]43C)[C@@H]12
The IC50 of the first is higher: > 10 µM for the first, 2 µM for the second.

With `CC(=O)O[C@@]12CO[C@@H]1C[C@H](O)[C@@]1(C)C(=O)[C@H](O)C3=C(C)[C@@H](OC(=O)[C@H](O)[C@@H](NC(=O)OC(C)(C)C)c4ccccc4)C[C@@](O)([C@@H](OC(=O)c4ccccc4)[C@H]21)C3(C)C` [DOCETAXEL ANHYDROUS] the IC50 was 8.3 µM.
